How the values were obtained:
MCF7 [1] = assay: Cytotoxicity against human MCF7 cells overexpressing biotin receptor assessed as growth inhibition treated for 24 hrs then incubated 48 hrs with camptothecin by MTT assay in presence of camptothecin; format: functional, cell-based
Method in brief: (§1)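 Cells were seeded at 8000–10000 per well and preincubated 24 h. Taxoid was given first for 24 h at 37 °C. An equimolar amount of camptothecin was then added for another 48 h at 37 °C. Viability was read by MTT at 570 nm, and IC50 came from a four-parameter logistic fit, in triplicate.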

MX1 [2] = assay: Cytotoxicity against human MX1 cells overexpressing biotin receptor assessed as growth inhibition after 72 hrs by MTT assay; format: functional, cell-based
Method in brief: (§2)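 Continuous 72 h exposure at 37 °C. Cells were seeded at 0.5–1.5 × 10^4 per well, and adherent lines were left to settle overnight before the medium was refreshed. DMSO was ≤1%. Read-out was MTT (0.5 mg/mL, 3 h), with formazan dissolved in 0.1 N HCl/2-propanol plus 10% Triton X-100 and absorbance read at 570 nm. IC50 came from a four-parameter logistic fit, in triplicate.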

[3] = Cytotoxicity against mouse ID8 cells overexpressing biotin receptor assessed as growth inhibition treated for 24 hrs then incubated 48 hrs with camptothecin by MTT assay in presence of camptothecin; format: functional, cell-based; method in brief: as §1
MCF7 [4] = assay: Cytotoxicity against human MCF7 cells overexpressing biotin receptor assessed as growth inhibition pretreated for 24 hrs with camptothecin then incubated for 48 hrs by MTT assay in presence of camptothecin; format: functional, cell-based
Method in brief: as §1, with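 “Camptothecin serial dilutions were” for “Taxoid was”, “taxoid” for “camptothecin”, “a further” for “another”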

MX1 [5] = assay: Cytotoxicity against human MX1 cells overexpressing biotin receptor assessed as growth inhibition pretreated for 24 hrs with camptothecin then incubated for 48 hrs by MTT assay in presence of camptothecin; format: functional, cell-based
Method in brief: as §1, with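 “Camptothecin serial dilutions were” for “Taxoid was”, “taxoid” for “camptothecin”, “a further” for “another”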

MX1 [6] = assay: Cytotoxicity against human MX1 cells overexpressing biotin receptor assessed as growth inhibition treated for 24 hrs then incubated 48 hrs with camptothecin by MTT assay in presence of camptothecin; format: functional, cell-based; method in brief: as §1
L1210 [7] = assay: Cytotoxicity against mouse L1210 cells overexpressing folate receptor assessed as growth inhibition pretreated for 24 hrs with camptothecin then incubated for 48 hrs by MTT assay in presence of camptothecin; format: functional, cell-based
Method in brief: as §1, with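 “Camptothecin serial dilutions were” for “Taxoid was”, “taxoid” for “camptothecin”, “a further” for “another”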

L1210 [8] = assay: Cytotoxicity against mouse L1210 cells overexpressing folate receptor assessed as growth inhibition at 1:1 compound to camptothecin ratio after 72 hrs by MTT assay in presence of camptothecin; format: functional, cell-based; conditions: L1210, 72 h
Method in brief: (§3)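 Cells were exposed simultaneously to an equimolar taxoid/camptothecin mixture for 72 h at 37 °C. Viability was read by MTT (0.5 mg/mL, 3 h, absorbance 570 nm). IC50 came from a four-parameter logistic fit of viability against concentration, in triplicate.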

[9] = Cytotoxicity against mouse ID8 cells overexpressing biotin receptor assessed as growth inhibition at 1:1 compound to camptothecin ratio after 72 hrs by MTT assay in presence of camptothecin; format: functional, cell-based; conditions: ID8, 72 h; method in brief: as §3
L1210 [10] = assay: Cytotoxicity against mouse L1210 cells overexpressing folate receptor assessed as growth inhibition treated for 24 hrs then incubated 48 hrs with camptothecin by MTT assay in presence of camptothecin; format: functional, cell-based; method in brief: as §1
MCF7 [11] = assay: Cytotoxicity against human MCF7 cells overexpressing biotin receptor assessed as growth inhibition after 72 hrs by MTT assay; format: functional, cell-based; method in brief: as §2
MCF7 [12] = assay: Cytotoxicity against human MCF7 cells overexpressing biotin receptor assessed as growth inhibition at 1:1 compound to camptothecin ratio after 72 hrs by MTT assay in presence of camptothecin; format: functional, cell-based; conditions: MCF7, 72 h; method in brief: as §3
MX1 [13] = assay: Cytotoxicity against human MX1 cells overexpressing biotin receptor assessed as growth inhibition at 1:1 compound to camptothecin ratio after 72 hrs by MTT assay in presence of camptothecin; format: functional, cell-based; conditions: MX1, 72 h; method in brief: as §3
[14] = Cytotoxicity against mouse ID8 cells overexpressing biotin receptor assessed as growth inhibition after 72 hrs by MTT assay; format: functional, cell-based; method in brief: as §2
[15] = Cytotoxicity against human WI38 cells assessed as growth inhibition after 72 hrs by MTT assay; conditions: WI-38, 72 h
[16] = Cytotoxicity against mouse ID8 cells overexpressing biotin receptor assessed as growth inhibition pretreated for 24 hrs with camptothecin then incubated for 48 hrs by MTT assay in presence of camptothecin; format: functional, cell-based
Method in brief: as §1, with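 “Camptothecin serial dilutions were” for “Taxoid was”, “taxoid” for “camptothecin”, “a further” for “another”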

L1210 [17] = assay: Cytotoxicity against mouse L1210 cells overexpressing biotin receptor assessed as growth inhibition after 72 hrs by MTT assay; conditions: L1210, 72 h
L1210 [18] = assay: Cytotoxicity against mouse L1210 cells overexpressing folate receptor assessed as growth inhibition after 24 hrs by MTT assay; format: functional, cell-based
Method in brief: (§4)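 Conjugate was incubated with cells for 24 h at 37 °C, then removed by PBS washing. GSH-OEt (6 equiv to conjugate) in medium was added to release drug, followed by a further 48 h at 37 °C (72 h total). Read-out was MTT at 570 nm. IC50 came from a four-parameter logistic fit, in triplicate.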

MCF7 [19] = assay: Cytotoxicity against human MCF7 cells overexpressing biotin receptor assessed as growth inhibition after 24 hrs by MTT assay; format: functional, cell-based; method in brief: as §4
MX1 [20] = assay: Cytotoxicity against human MX1 cells overexpressing biotin receptor assessed as growth inhibition after 24 hrs by MTT assay; format: functional, cell-based; method in brief: as §4
[21] = Drug uptake in mouse ID8 cells at 10 uM after 10 hrs by confocal fluorescence microscopy analysis; format: ADME, cell-based; conditions: id8, 10 h
Method in brief: (§5)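 Cells were incubated with 10 μM conjugate at 37 °C for 10 h, washed thoroughly, and resuspended in PBS. Internalization was imaged by confocal microscopy using camptothecin's intrinsic fluorescence.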

MCF7 [22] = assay: Drug uptake in human MCF7 cells at 10 uM after 10 hrs by confocal fluorescence microscopy analysis; format: ADME, cell-based; conditions: mcf7, 10 h; method in brief: as §5
[23] = Cytotoxicity against mouse ID8 cells overexpressing biotin receptor assessed as growth inhibition after 24 hrs by MTT assay; format: functional, cell-based
[24] = Cytotoxicity against human WI38 cells overexpressing biotin receptor assessed as growth inhibition after 72 hrs by MTT assay; format: functional, cell-based; conditions: wi-38; method in brief: as §2
L1210 [25] = assay: Cytotoxicity against mouse L1210 cells overexpressing folate receptor assessed as growth inhibition after 72 hrs by MTT assay; format: functional, cell-based; method in brief: as §2

| Compound | IC50 (MX1 [2]; Homo sapiens, MX1, 72 h) | IC50 (MCF7 [11]; Homo sapiens, MCF7, 72 h) | IC50 ([14]; Mus musculus, ID8, 72 h) | IC50 [15] | IC50 (L1210 [17]) | IC50 (MX1 [2]; mx1) | IC50 (L1210 [18]; l1210) | IC50 (MCF7 [11]; mcf7) | IC50 [24] | IC50 ([14]; id8) | IC50 (MCF7 [19]; mcf7) | IC50 (MX1 [20]; mx1) | IC50 (L1210 [25]) | IC50 ([23]; id8) | further results |
| --- | --- | --- | --- | --- | --- | --- | --- | --- | --- | --- | --- | --- | --- | --- | --- |
| CC(=O)O[C@@]12CCO[C@@H]1C[C@H](O)[C@@]1(C)C(=O)[C@H](OC(=O)C3CC3)C3=C(C)[C@@H](OC(=O)[C@H](O)[C@H](C=C(C)C)NC(=O)OC(C)(C)C)C[C@@](O)([C@@H](OC(=O)c4ccccc4)[C@H]21)C3(C)C | 2.01 nM | 0.44 nM | 1.11 nM | 5.89 nM | 2.14 nM |  |  |  |  |  |  |  |  |  | IC50 (MCF7 [1]): 0.33 nM; IC50 [3]: 0.96 nM; IC50 (MCF7 [4]): 79.2 nM; IC50 (MX1 [5]): > 5000 nM; IC50 (MX1 [6]): 1.98 nM; IC50 (L1210 [7]): 949 nM; IC50 (L1210 [8]): 4.14 nM; IC50 [9]: 1.02 nM; IC50 (L1210 [10]): 3.51 nM; IC50 (MCF7 [12]): 0.4 nM; IC50 (MX1 [13]): 1.88 nM; IC50 [16]: 110 nM |
| CC[C@@]1(OC(=O)Cc2ccccc2SSC(C)CCC(=O)NCCOCCOCCOCCn2cc(CNc3nc(NCCNC(=O)CCC(C)SSc4ccccc4CC(=O)O[C@@H](C(=O)O[C@H]4C[C@@]5(O)[C@@H](OC(=O)c6ccccc6)[C@@H]6[C@]7(OC(C)=O)CCO[C@@H]7C[C@H](O)[C@@]6(C)C(=O)[C@H](OC(=O)C6CC6)C(=C4C)C5(C)C)[C@H](C=C(C)C)NC(=O)OC(C)(C)C)nc(NCCOCCOCCOCCNC(=O)CCCC[C@@H]4SC[C@@H]5NC(=O)N[C@@H]54)n3)nn2)C(=O)OCc2c1cc1n(c2=O)Cc2cc3ccccc3nc2-1 (stereo not given in full) | 51.7 nM | 19 nM | 23.4 nM | 742 nM | 39.1 nM |  |  |  |  |  |  |  |  |  | IC50 (L1210 [18]; Mus musculus, L1210, 24 h): 7.4 nM; IC50 (MCF7 [19]; Homo sapiens, MCF7, 24 h): 3.2 nM; IC50 (MX1 [20]; Homo sapiens, MX1, 24 h): 9.8 nM; Drug uptake [21]: Active; Drug uptake (MCF7 [22]): Active; IC50 ([23]; Mus musculus, ID8, 24 h): 5.7 nM |
| CC[C@@]1(OC(=O)CCC(=O)NCCOCCOCCOCCn2cc(CNc3nc(NCCNC(=O)CCC(C)SSc4ccccc4CC(=O)O[C@@H](C(=O)O[C@H]4C[C@@]5(O)[C@@H](OC(=O)c6ccccc6)[C@@H]6[C@]7(OC(C)=O)CCO[C@@H]7C[C@H](O)[C@@]6(C)C(=O)[C@H](OC(=O)C6CC6)C(=C4C)C5(C)C)[C@H](C=C(C)C)NC(=O)OC(C)(C)C)nc(NCCOCCOCCOCCNC(=O)CCCC[C@@H]4SC[C@@H]5NC(=O)N[C@@H]54)n3)nn2)C(=O)OCc2c1cc1n(c2=O)Cc2cc3ccccc3nc2-1 (stereo not given in full) |  |  |  |  |  | 65.1 nM | 13.7 nM | 21.1 nM | 868 nM | 25.6 nM | 9.4 nM | 20.8 nM | 42.5 nM | 10.3 nM |  |
| CC(=O)O[C@@]12CCO[C@@H]1C[C@H](O)[C@@]1(C)C(=O)[C@H](OC(=O)C3CC3)C3=C(C)[C@@H](OC(=O)[C@H](OC(=O)Cc4ccccc4SSC(C)CCC(=O)NCCNc4nc(NCCOCCOCCOCCNC(=O)CCCC[C@@H]5SC[C@@H]6NC(=O)N[C@@H]65)nc(NCc5cn(CCOCCOCCOCCNC(=O)CCC(C)SSc6ccccc6CC(=O)Oc6ccccc6)nn5)n4)[C@H](C=C(C)C)NC(=O)OC(C)(C)C)C[C@@](O)([C@@H](OC(=O)c4ccccc4)[C@H]21)C3(C)C (stereo not given in full) |  |  |  |  |  | 66.9 nM | 14.4 nM | 23.1 nM | 941 nM | 26.7 nM | 9.9 nM | 23.6 nM | 50.9 nM | 15.6 nM |  |
| CC[C@@]1(OC(=O)Cc2ccccc2SSC(C)CCC(=O)NCCOCCOCCOCCn2cc(CNc3nc(NCCNC(=O)CCC(C)SSc4ccccc4CC(=O)Oc4ccccc4)nc(NCCOCCOCCOCCNC(=O)CCCC[C@@H]4SC[C@@H]5NC(=O)N[C@@H]54)n3)nn2)C(=O)OCc2c1cc1n(c2=O)Cc2cc3ccccc3nc2-1 (stereo not given in full) |  |  |  |  |  | > 5000 nM | 177 nM | 1260 nM | 1440 nM | > 5000 nM | 538 nM | > 5000 nM | 319 nM | 2390 nM |  |
| CC[C@@]1(O)C(=O)OCc2c1cc1n(c2=O)Cc2cc3ccccc3nc2-1 [CAMPTOTHECIN] | 1700 nM | 65.1 nM | 474 nM | 786 nM | 510 nM |  |  |  |  |  |  |  |  |  |  |

Source: ChEMBL document CHEMBL3297681, “Design, synthesis, and biological evaluations of tumor-targeting dual-warhead conjugates for a taxoid-camptothecin combination chemotherapy” (J Med Chem, 2014)
